Assay results as given in ChEMBL document CHEMBL4390647, “Efficient click chemistry towards novel 1H-1,2,3-triazole-tethered 4H-chromene-d-glucose conjugates: Design, synthesis and evaluation of in vitro antibacterial, MRSA and antifungal activities” (Eur J Med Chem, 2019).
Converted amounts (≈) assume the structure as drawn.

How the values were obtained:
[1] = test system: Candida albicans; assay: Antifungal activity against Candida albicans ATCC 1912 after 24 to 48 hrs by broth microdilution method; format: functional
[2] = test system: Candida albicans; assay: Antifungal activity against Candida albicans SUCC 625 after 24 to 48 hrs by broth microdilution method; format: functional
[3] = test system: Candida albicans; assay: Antifungal activity against Candida albicans SUCC 2303 after 24 to 48 hrs by broth microdilution method; format: functional
[4] = test system: Candida albicans; assay: Antifungal activity against Candida albicans ATCC 1905 after 24 to 48 hrs by broth microdilution method; format: functional
[5] = test system: Aspergillus flavus; assay: Antifungal activity against Aspergillus flavus ATCC 64025 after 24 to 48 hrs by broth microdilution method; format: functional
[6] = test system: Staphylococcus aureus; assay: Antibacterial activity against Staphylococcus aureus MRSA198 clinical isolate-3 measured after 18 to 20 hrs by microbroth dilution method; format: functional; conditions: MRSA198 isolate-3
[7] = test system: Escherichia coli; assay: Antibacterial activity against Escherichia coli ATCC 25922 measured after 18 to 20 hrs by microbroth dilution method; format: functional
Procedure, shortened: (§1)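 Inoculum from a 4–6-h broth adjusted to 0.5 McFarland, final 5 × 10⁵ CFU/mL. Incubation at 35°C for 18–20 h. MIC taken as the lowest concentration giving complete inhibition of visible growth; three experiments.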

[8] = test system: Klebsiella pneumoniae; assay: Antibacterial activity against measured after Klebsiella pneumoniae ATCC 4352 measured after 18 to 20 hrs by microbroth dilution method; format: functional; procedure, shortened: as §1
[9] = test system: Saccharomyces cerevisiae; assay: Antifungal activity against Saccharomyces cerevisiae SH 20 after 72 hrs by agar dilution method; format: functional; conditions: SH 20, 72 h
Procedure, shortened: (§2)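 Agar dilution on Sabouraud dextrose agar, with compounds at […] to 0.78 μM in twofold steps. Fungal suspensions at 10 CFU/mL as printed were applied to the compound-containing plates. Incubation at 35°C; MIC read after 72 h. Three experiments.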

[10] = test system: Pseudomonas aeruginosa; assay: Antibacterial activity against Pseudomonas aeruginosa […] measured after 18 to 20 hrs by microbroth dilution method; format: functional; procedure, shortened: as §1
[11] = test system: Salmonella typhimurium; assay: Antibacterial activity against Salmonella typhimurium ATCC 14028 measured after 18 to 20 hrs by microbroth dilution method; format: functional, Salmonella enterica subsp. enterica serovar Typhimurium; conditions: Salmonella enterica; procedure, shortened: as §1
[12] = test system: Staphylococcus aureus; assay: Antibacterial activity against Staphylococcus aureus ATCC 11632 after 18 to 20 hrs by microbroth dilution method; format: functional; procedure, shortened: as §1
[13] = test system: Staphylococcus epidermidis; assay: Antibacterial activity against Staphylococcus epidermidis ATCC 12228 after 18 to 20 hrs by microbroth dilution method; format: functional; procedure, shortened: as §1
[14] = test system: Bacillus subtilis; assay: Antibacterial activity against Bacillus subtilis ATCC 11774 after 18 to 20 hrs by microbroth dilution method; format: functional; procedure, shortened: as §1
[15] = test system: Candida albicans; assay: Antifungal activity against Candida albicans ATCC 7754 after 72 hrs by agar dilution method; format: functional; conditions: ATCC 7754, 72 h; procedure, shortened: as §2
[16] = test system: Staphylococcus aureus; assay: Antibacterial activity against Staphylococcus aureus MRSA198 clinical isolate-1 measured after 18 to 20 hrs by microbroth dilution method; format: functional; conditions: MRSA198 isolate-1
[17] = test system: Staphylococcus aureus; assay: Antibacterial activity against Staphylococcus aureus MRSA198 clinical isolate-2 measured after 18 to 20 hrs by microbroth dilution method; format: functional; conditions: MRSA198 isolate-2
[18] = Cytotoxicity against mouse RAW264.7 cells assessed as growth inhibition at 50 ug/mL after 120 hrs by MTT assay relative to control; format: cell-based; conditions: read-out: GI
Procedure, shortened: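 RAW 264.7 mouse macrophages were seeded at 25,000 cells/well and left to attach overnight. Compound in DMSO was added from a 200× concentrate, in duplicate wells, to a 50 μg/mL test level; DMSO served as control. Exposure 120 h at 37°C in 5% CO₂. MTT (4 mg/mL in PBS) was added for 4 h, formazan dissolved in DMSO, and absorbance read at 560 nm. Viability expressed as % of untreated cells, mean ± SE of at least three independent experiments.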

[19] = test system: Aspergillus niger; assay: Antifungal activity against Aspergillus niger ATCC 439 measured after 72 hrs by agar dilution method; format: functional; conditions: ATCC 439, 72 h; procedure, shortened: as §2
[20] = test system: Aspergillus flavus; assay: Antifungal activity against Aspergillus flavus ATCC 204304 measured after 72 hrs by agar dilution method; format: functional; conditions: ATCC 204304, 72 h; procedure, shortened: as §2
[21] = test system: Aspergillus niger; assay: Antifungal activity against Aspergillus niger NCIM1196 by standard agar method; format: functional
[22] = test system: Candida albicans; assay: Antifungal activity against Candida albicans NCIM3471 by standard agar method; format: functional
[23] = Antioxidant activity assessed as DPPH radical scavenging activity measured after 30 mins by spectrophotometric method; format: functional

SMILES | MIC [6] | MIC [7] | MIC [8] | MIC [9] | MIC [10] | MIC [11] | MIC [12] | MIC [13] | MIC [14] | MIC [15] | MIC [16] | MIC [17] | inhibition at 120 h, 50 ug/mL [18] | MIC [19] | MIC [20] | other results
N#CC1=C(N)Oc2ccc3ccccc3c2C1c1ccccc1 (stereo not given) |  |  |  |  |  |  |  |  |  |  |  |  |  |  |  | MIC [1]: > 1 µg/mL; MIC [2]: > 1 µg/mL; MIC [3]: > 1 µg/mL; MIC [4]: > 1 µg/mL; MIC [5]: > 1 µg/mL
CC(=O)OC[C@H]1O[C@@H](n2cc(COc3ccc4c(c3)OC(N)=C(C#N)C4c3ccc(Br)cc3)nn2)[C@H](OC(C)=O)[C@@H](OC(C)=O)[C@@H]1OC(C)=O (stereo not given in full) | 12.5 µM (≈ 9.43 µg/mL) | 100 µM (≈ 75.5 µg/mL) | 200 µM (≈ 151 µg/mL) | 1.56 µM (≈ 1.18 µg/mL) | 25 µM (≈ 18.9 µg/mL) | 200 µM (≈ 151 µg/mL) | 25 µM (≈ 18.9 µg/mL) | 100 µM (≈ 75.5 µg/mL) | 200 µM (≈ 151 µg/mL) | 3.12 µM (≈ 2.35 µg/mL) | 12.5 µM (≈ 9.43 µg/mL) | 12.5 µM (≈ 9.43 µg/mL) | 25.3% | 3.12 µM (≈ 2.35 µg/mL) | 200 µM (≈ 151 µg/mL) | 
COc1cccc(C2C(C#N)=C(N)Oc3cc(OCc4cn([C@@H]5O[C@H](COC(C)=O)[C@@H](OC(C)=O)[C@H](OC(C)=O)[C@H]5OC(C)=O)nn4)ccc32)c1OC (stereo not given in full) | 12.5 µM (≈ 9.2 µg/mL) | 200 µM (≈ 147 µg/mL) | 25 µM (≈ 18.4 µg/mL) | 200 µM (≈ 147 µg/mL) | 12.5 µM (≈ 9.2 µg/mL) | 12.5 µM (≈ 9.2 µg/mL) | 12.5 µM (≈ 9.2 µg/mL) | 25 µM (≈ 18.4 µg/mL) | 12.5 µM (≈ 9.2 µg/mL) | 100 µM (≈ 73.6 µg/mL) | 12.5 µM (≈ 9.2 µg/mL) | 12.5 µM (≈ 9.2 µg/mL) | 31.1% | 25 µM (≈ 18.4 µg/mL) | 25 µM (≈ 18.4 µg/mL) | 
CCOC(=O)c1cc2ccc(OCc3cn(Cc4ccc(F)cc4)nn3)cc2oc1=O |  |  |  |  |  |  |  |  |  |  |  |  |  |  |  | MIC [21]: 25 µg/mL (≈ 59 µM); MIC [22]: 12.5 µg/mL (≈ 29.5 µM)
CC(=O)OC[C@H]1O[C@@H](n2cc(COc3ccc4c(c3)OC(N)=C(C#N)C4c3ccccc3)nn2)[C@H](OC(C)=O)[C@@H](OC(C)=O)[C@@H]1OC(C)=O (stereo not given in full) | 200 µM (≈ 135 µg/mL) | 400 µM (≈ 270 µg/mL) | 400 µM (≈ 270 µg/mL) | 12.5 µM (≈ 8.45 µg/mL) | 200 µM (≈ 135 µg/mL) | 3.12 µM (≈ 2.11 µg/mL) | 200 µM (≈ 135 µg/mL) | 25 µM (≈ 16.9 µg/mL) | 400 µM (≈ 270 µg/mL) | 100 µM (≈ 67.6 µg/mL) | 400 µM (≈ 270 µg/mL) | 400 µM (≈ 270 µg/mL) | 22.9% | 6.25 µM (≈ 4.22 µg/mL) | 100 µM (≈ 67.6 µg/mL) | 
CCOC(=O)c1cc2ccc(OCc3cn(Cc4ccc([N+](=O)[O-])cc4)nn3)cc2oc1=O |  |  |  |  |  |  |  |  |  |  |  |  |  |  |  | IC50 [23]: 15 µg/mL (≈ 33.3 µM)
CC(=O)OC[C@H]1O[C@@H](n2cc(COc3ccc4c(c3)OC(N)=C(C#N)C4c3cccc(Cl)c3)nn2)[C@H](OC(C)=O)[C@@H](OC(C)=O)[C@@H]1OC(C)=O (stereo not given in full) | 1.56 µM (≈ 1.11 µg/mL) | 6.25 µM (≈ 4.44 µg/mL) | 3.12 µM (≈ 2.22 µg/mL) | 3.12 µM (≈ 2.22 µg/mL) | 25 µM (≈ 17.8 µg/mL) | 6.25 µM (≈ 4.44 µg/mL) | 1.56 µM (≈ 1.11 µg/mL) | 12.5 µM (≈ 8.88 µg/mL) | 6.25 µM (≈ 4.44 µg/mL) | 12.5 µM (≈ 8.88 µg/mL) | 3.12 µM (≈ 2.22 µg/mL) | 6.25 µM (≈ 4.44 µg/mL) | 17.2% | 12.5 µM (≈ 8.88 µg/mL) | 200 µM (≈ 142 µg/mL) | 
COc1ccc(C2C(C#N)=C(N)Oc3cc(OCc4cn([C@@H]5O[C@H](COC(C)=O)[C@@H](OC(C)=O)[C@H](OC(C)=O)[C@H]5OC(C)=O)nn4)ccc32)cc1OC (stereo not given in full) | 50 µM (≈ 36.8 µg/mL) | 6.25 µM (≈ 4.6 µg/mL) | 25 µM (≈ 18.4 µg/mL) | 25 µM (≈ 18.4 µg/mL) | 12.5 µM (≈ 9.2 µg/mL) | 400 µM (≈ 294 µg/mL) | 25 µM (≈ 18.4 µg/mL) | 1.56 µM (≈ 1.15 µg/mL) | 25 µM (≈ 18.4 µg/mL) | 6.25 µM (≈ 4.6 µg/mL) | 25 µM (≈ 18.4 µg/mL) | 50 µM (≈ 36.8 µg/mL) | 21.9% | 200 µM (≈ 147 µg/mL) | 3.12 µM (≈ 2.3 µg/mL) | 
CC(=O)OC[C@H]1O[C@@H](n2cc(COc3ccc4c(c3)OC(N)=C(C#N)C4c3ccc(Cl)cc3)nn2)[C@H](OC(C)=O)[C@@H](OC(C)=O)[C@@H]1OC(C)=O (stereo not given in full) | 100 µM (≈ 71 µg/mL) | 1.56 µM (≈ 1.11 µg/mL) | 12.5 µM (≈ 8.88 µg/mL) | 1.56 µM (≈ 1.11 µg/mL) | 3.12 µM (≈ 2.22 µg/mL) | 12.5 µM (≈ 8.88 µg/mL) | 50 µM (≈ 35.5 µg/mL) | 200 µM (≈ 142 µg/mL) | 400 µM (≈ 284 µg/mL) | 6.25 µM (≈ 4.44 µg/mL) | 200 µM (≈ 142 µg/mL) | 200 µM (≈ 142 µg/mL) | 25.1% | 50 µM (≈ 35.5 µg/mL) | 25 µM (≈ 17.8 µg/mL) | 
Cc1cc(C(C)(C)C)c(O)c(C(C)(C)C)c1 [BUTYLATED HYDROXYTOLUENE] |  |  |  |  |  |  |  |  |  |  |  |  |  |  |  | IC50 [23]: 16.47 µg/mL (≈ 74.7 µM)
OC(Cn1cncn1)(Cn1cncn1)c1ccc(F)cc1F [FLUCONAZOLE] |  |  |  | 0.78 µM (≈ 0.239 µg/mL) |  |  |  |  |  | 0.78 µM (≈ 0.239 µg/mL) |  |  |  | 1.56 µM (≈ 0.478 µg/mL) | 0.78 µM (≈ 0.239 µg/mL) | MIC [21]: 12.5 µg/mL (≈ 40.8 µM); MIC [22]: 12.5 µg/mL (≈ 40.8 µM)
